{"source": "ChEMBL document CHEMBL1157627", "about": "“A novel insulin secretagogue based on a dinucleoside polyphosphate scaffold” (J Med Chem, 2010)", "key": {"[1]": {"system": "Pancreas", "assay": "Induction of insulin secretion in isolated rat pancreas relative to basal level", "type": "functional"}, "[2]": {"system": "Pancreas", "assay": "Induction of insulin secretion in isolated rat pancreas", "type": "functional, tissue-based"}, "[3]": {"target": "T1, P2Y purinoceptor 1 (Homo sapiens, UniProt P47900)", "T1 sequence (P47900 whole entry)": "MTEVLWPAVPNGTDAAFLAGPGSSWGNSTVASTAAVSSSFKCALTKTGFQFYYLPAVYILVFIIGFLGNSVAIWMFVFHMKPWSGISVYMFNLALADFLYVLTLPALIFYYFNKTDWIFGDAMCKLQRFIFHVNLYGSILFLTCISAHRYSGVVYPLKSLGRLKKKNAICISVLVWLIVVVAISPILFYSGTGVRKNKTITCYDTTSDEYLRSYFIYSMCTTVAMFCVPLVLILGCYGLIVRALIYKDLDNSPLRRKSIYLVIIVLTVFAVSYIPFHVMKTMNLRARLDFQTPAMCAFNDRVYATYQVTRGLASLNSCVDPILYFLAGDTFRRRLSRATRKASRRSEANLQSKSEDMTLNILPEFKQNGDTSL", "assay": "Agonist activity at P2Y1 receptor expressed in human HEK293 cells", "type": "functional, cell-based"}, "[4]": {"assay": "Stability in human blood assessed as half life", "type": "ADME, tissue-based"}, "[5]": {"system": "Rattus norvegicus", "assay": "Antihyperglycemic activity against Han Wistar rat assessed as blood glucose level at […], iv after 45 mins by OGTT", "type": "functional"}, "[6]": {"assay": "Stability after 3 hrs in presence of alkaline phosphatase", "type": "ADME", "conditions": "isolated protein; call rule not given here", "summary_of_the_method": "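4 mM nucleotide with calf intestine alkaline phosphatase (12.5 units) in 0.1 M Tris-HCl, 0.1 M MgCl2, final pH 9.8, at 37 °C for 3 h. Stopped at 80 °C for 15 min, then weak anion-exchange cleanup and freeze-drying. Residual analogue quantified by change in reverse-phase HPLC peak integration over time.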"}, "[7]": {"system": "Rattus norvegicus", "assay": "Antihyperglycemic activity against Han Wistar rat assessed as increase in insulin level at […], iv after 5 mins relative to basal level", "type": "functional"}, "[8]": {"target": "T1, P2Y purinoceptor 1", "assay": "Agonist activity at G-protein coupled P2Y1 receptor expressed in human 1321N1 cells assessed as increase in calcium by Fura2 assay", "type": "functional, cell-based", "summary_of_the_method": "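Cell suspensions loaded with fura-2; [Ca2+]i read by dual-excitation spectrofluorometry at 37 °C in 10 mM HEPES-buffered saline pH 7.4 with 1 mM CaCl2 and 1 mM MgCl2. EC50 from maximal [Ca2+]i rise across concentrations; three experiments on separate days.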"}, "[9]": {"system": "Pancreas", "assay": "Increase in insulin secretion in isolated rat pancreas relative to ATP", "type": "functional"}, "[10]": {"assay": "Stability in human serum assessed as half life of hydrolysis", "type": "ADME, cell-free"}, "[11]": {"system": "Rattus norvegicus", "assay": "Antihyperglycemic activity against Han Wistar rat assessed as blood glucose level at […], iv after 150 mins by OGTT", "type": "functional"}, "[12]": {"assay": "Stability in human whole blood assessed as half life", "type": "ADME, tissue-based"}, "[13]": {"system": "Rattus norvegicus", "assay": "Antihyperglycemic activity against Han Wistar rat assessed as blood glucose level at 1 mg/kg, po after 45 mins by OGTT", "type": "functional", "summary_of_the_method": "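Overnight-fasted male Wistar Han rats, 10-11 weeks old, jugular-cannulated, 5 per group. Glibenclamide 1 mg/kg given orally at t = -30 min, then oral glucose 2 g/kg (3 mL/kg) at t = 0. Tail vein blood glucose read by glucometer over time, compared with saline-treated controls.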"}}}
{"smiles": "[BH3-]P(=O)(OC[C@H]1O[C@@H](n2cnc3c(N)nc(SC)nc32)[C@H](O)[C@H]1O)OP(=O)([O-])OP(=O)([O-])[O-].[Na+].[Na+].[Na+].[Na+]", "note": "(stereo not given in full)", "values": [{"measurement": "fold change (FC)", "setting": "[1]", "value": 9}, {"measurement": "EC50", "setting": "[2]", "value": 28, "unit": "nM"}, {"measurement": "EC50", "setting": "[3]", "value": 2.6, "unit": "nM"}]}
{"smiles": "Nc1nc2c(ncn2[C@@H]2O[C@H](COP(=O)(O)OP(=O)(O)OP(=O)(O)OP(=O)(O)OC[C@H]3O[C@@H](n4cnc5c(=O)[nH]c(N)nc54)[C@H](O)[C@@H]3O)[C@@H](O)[C@H]2O)c(=O)[nH]1", "values": [{"measurement": "half-life", "setting": "[4]", "value": 5, "unit": "min"}]}
{"smiles": "CSc1nc(N)c2ncn([C@@H]3O[C@H](COP(=O)([O-])CP(=O)([O-])OP(=O)([O-])OP(=O)([O-])OC[C@H]4O[C@@H](n5cnc6c(N)nc(SC)nc65)[C@H](O)[C@@H]4O)[C@@H](O)[C@H]3O)c2n1.[Na+].[Na+].[Na+].[Na+]", "values": [{"measurement": "Activity", "setting": "[5]", "value": 100, "unit": "mg/dL"}, {"measurement": "Stability", "setting": "[6]", "value": "Stable"}, {"measurement": "FC", "setting": "[7]", "value": 4}, {"measurement": "EC50", "setting": "[8]; read-out: EC50", "value": 420, "unit": "nM"}]}
{"smiles": "CSc1nc(N)c2ncn([C@@H]3O[C@H](COP(=O)([O-])OP(=O)([O-])CP(=O)([O-])OP(=O)([O-])OC[C@H]4O[C@@H](n5cnc6c(N)nc(SC)nc65)[C@H](O)[C@@H]4O)[C@@H](O)[C@H]3O)c2n1.[Na+].[Na+].[Na+].[Na+]", "values": [{"measurement": "Stability", "setting": "[6]", "value": "Stable"}, {"measurement": "EC50", "setting": "[8]; read-out: EC50", "value": 460, "unit": "nM"}]}
{"smiles": "CSc1nc(N)c2ncn([C@@H]3O[C@H](COP(=O)([O-])CP(=O)([O-])OP(=O)([O-])OC[C@H]4O[C@@H](n5cnc6c(N)nc(SC)nc65)[C@H](O)[C@@H]4O)[C@@H](O)[C@H]3O)c2n1.[Na+].[Na+].[Na+]", "values": [{"measurement": "Stability", "setting": "[6]", "value": "Stable"}, {"measurement": "EC50", "setting": "[8]; 1321-n1", "value": "Not Active"}]}
{"smiles": "Nc1ncnc2c1ncn2[C@H]1O[C@@H](COP(=O)(O)OP(=O)(O)OP(=O)(O)OC[C@@H]2O[C@H](n3cnc4c(N)ncnc43)[C@@H](O)[C@H]2O)[C@H](O)[C@@H]1O", "values": [{"measurement": "EC50", "setting": "[8]; read-out: EC50", "value": 11, "unit": "nM"}]}
{"smiles": "CCCCCCSc1nc(N)c2ncn([C@H]3O[C@@H](COP(O)(=S)OP(=O)(O)OP(=O)(O)O)[C@H](O)[C@@H]3O)c2n1", "note": "(stereo not given in full)", "values": [{"measurement": "fold change (FC)", "setting": "[9]", "value": 100}]}
{"smiles": "CSc1nc(N)c2ncn([C@@H]3O[C@H](COP(=O)(O)OP(=O)(O)O)[C@@H](O)[C@H]3O)c2n1", "note": "(single isomer, unassigned)", "values": [{"measurement": "half-life", "setting": "[10]", "value": 726, "unit": "min"}]}
{"smiles": "CSc1nc(N)c2ncn([C@@H]3O[C@H](COP(=O)(O)OP(=O)(O)CP(=O)(O)O)[C@@H](O)[C@H]3O)c2n1", "note": "(single isomer, unassigned)", "values": [{"measurement": "Activity", "setting": "[11]", "value": 85, "unit": "mg/dL"}, {"measurement": "EC50", "setting": "[8]; read-out: EC50", "value": 80, "unit": "nM"}]}
{"smiles": "Nc1ncnc2c1ncn2[C@@H]1O[C@H](COP(=O)(O)OP(=O)(O)O)[C@@H](O)[C@H]1O", "note": "[ADENOSINE DIPHOSPHATE]", "values": [{"measurement": "EC50", "setting": "[8]; read-out: EC50", "value": 14, "unit": "nM"}]}
{"smiles": "Nc1ncnc2c1ncn2[C@@H]1O[C@H](COP(=O)(O)OP(=O)(O)OP(=O)(O)OP(=O)(O)OC[C@H]2O[C@@H](n3cnc4c(N)ncnc43)[C@H](O)[C@@H]2O)[C@@H](O)[C@H]1O", "note": "[DIADENOSINE TETRAPHOSPHATE]", "values": [{"measurement": "half-life", "setting": "[12]", "value": 2, "unit": "min"}]}
{"smiles": "COc1ccc(Cl)cc1C(=O)NCCc1ccc(S(=O)(=O)NC(=O)NC2CCCCC2)cc1", "note": "[GLYBURIDE]", "values": [{"measurement": "Activity", "setting": "[13]", "value": 63, "unit": "mg/dL"}]}
